This note sets out measurements from ChEMBL document CHEMBL6109076, “Design and synthesis of novel thioether analogs as promising antiviral agents: In vitro activity against enteroviruses of interest” (Eur J Med Chem, 2025).

Data set [1] can be described thus: Selectivity index, ratio of CC50 for cytotoxicity against human MRC5 cells to EC50 for antiviral activity against Enterovirus A71 infected in human MRC5 cells. Type of data set: toxicity, cell-based. Particulars: read-out: Selectivity Index.
In a further data set the test system is Coxsackievirus. Description: Antiviral activity against Coxsackievirus A24 UVE/CV-A24/2010/LA/HFMK14 infected in human MRC5 cells assessed as […]. The format is functional, organism-based. Particulars: UVE/CV-A24/2010/LA/HFMK14, MRC5.
For the next data set, the system named is Human echovirus 30. Description: Antiviral activity against Echovirus 30 strain UVE/E-30/2013/FR/4-MRS2013 infected in human MRC5 cells assessed as […]. The following applies: Enterovirus B, UVE/E-30/2013/FR/4-MRS2013, MRC5. Type of data set: functional, organism-based, Echovirus E30. An outline of the steps: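 MRC-5 cells seeded the day before infection in assay medium with 2.5 % FBS. After 24 h, compounds added as eight ½ dilutions, then virus added. On day 3 post-infection, supernatant harvested and viral RNA quantified by RT-qPCR (pan-enterovirus probe/primers, synthetic RNA standard curve). Inhibition calculated relative to four virus control wells per plate. EC50 obtained by nonlinear regression (log(inhibitor) vs response, variable slope, three parameters); two independent experiments.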

Data set [2] is described as follows: Cytotoxicity against human MRC5 cells. The format is toxicity, cell-based. The method, boiled down: (§1)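 CC50 was measured in parallel on compound-treated uninfected cells, run alongside the antiviral assay. Cells were seeded one day ahead in assay medium with 2.5 % FBS (RD at 50000 cells/well) and held at 37 °C, 5 % CO2; MRC-5 were grown in BME with 10 % FBS. Compounds were added as eight ½ dilutions. CC50 came from nonlinear regression (log(inhibitor) vs response, variable slope, three parameters); median ± std of two independent experiments.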

Data set [3] is described as follows: Selectivity index, ratio of CC50 for cytotoxicity against human MRC5 cells to EC50 for antiviral activity against Coxsackievirus A24 UVE/CV-A24/2010/LA/HFMK14 infected in human MRC5 cells. The format is toxicity, cell-based. Particulars: read-out: Selectivity Index. The method, boiled down: (§2)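 In MRC-5 cells, SI = CC50/EC50. EC50 comes from the 3-day RT-qPCR viral RNA inhibition assay with eight ½ dilutions. CC50 was measured in parallel on compound-treated uninfected MRC-5 cells. Both values derived by nonlinear regression (three-parameter, variable slope); two independent experiments.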

The nature of data set [4]: Selectivity index, ratio of CC50 for cytotoxicity against human RD cells to EC50 for antiviral activity against Enterovirus A71 infected in human RD cells.
Data set [5] has as its system Enterovirus A71. Briefly: Antiviral activity against Enterovirus A71 Laos2011 HFMD18T infected in human MRC5 cells assessed as reduction in viral replication incubated for 72 hrs by RT-qPCR analysis. The format is functional, organism-based. Particulars: Enterovirus A, MRC5, 72 h.
Data set [6] deals with Enterovirus A71. Briefly: Antiviral activity against Enterovirus A71 Laos2011 HFMD18T infected in human RD cells assessed as reduction in viral replication incubated for 72 hrs by RT-qPCR analysis. The following applies: Enterovirus A. The format is functional, organism-based. (In qPCR the cycle at which signal appears reflects the starting amount.)
The nature of data set [7]: Cytotoxicity against human RD cells. The format is toxicity, cell-based. An outline of the steps: as §1
The nature of data set [8]: Cytotoxicity against Chinese hamster CHO cells.
The nature of data set [9]: Selectivity index, ratio of CC50 for cytotoxicity against human MRC5 cells to EC50 for antiviral activity against Echovirus 30 strain UVE/E-30/2013/FR/4-MRS2013 infected in human MRC5 cells. The format is toxicity, cell-based. Particulars: read-out: Selectivity Index. An outline of the steps: as §2
Data set [10] concerns Enterovirus A71. Description: Antiviral activity against Enterovirus A71 Laos2011 HFMD18T infected in human RD cells assessed as inhibition of viral RNA copies measured per ml of supernatant at 10 uM treated at time of infection measured after 72 hrs. Particulars: Enterovirus A. The format is functional.
Data set [11] deals with Enterovirus A71. Description: Antiviral activity against Enterovirus A71 Laos2011 HFMD18T infected in human RD cells assessed as inhibition of viral RNA measured per ml of supernatant at 10 uM pretreated 1 hr before infection measured after 72 hrs. Particulars: Enterovirus A. Type of data set: functional.
Data set [12] concerns Enterovirus A71. Briefly: Antiviral activity against Enterovirus A71 Laos2011 HFMD18T infected in human RD cells assessed as inhibition of viral RNA copies measured per ml of supernatant at 10 uM treated 4 hr post infection measured after 72 hrs. Type of data set: functional. Particulars: Enterovirus A.
Data set [13] concerns Enterovirus A71. Description: Antiviral activity against Enterovirus A71 Laos2011 HFMD18T infected in human RD cells assessed as RNA copies measured per ml of supernatant at 10 uM treated 4 hr post infection measured after 72 hrs. Type of data set: functional.
The test system of data set [14] is Enterovirus A71. Description: Antiviral activity against Enterovirus A71 Laos2011 HFMD18T infected in human RD cells assessed as RNA copies measured per ml of supernatant at 10 uM treated at time of infection measured after 72 hrs. Type of data set: functional.
The test system of data set [15] is Enterovirus A71. Briefly: Antiviral activity against Enterovirus A71 Laos2011 HFMD18T infected in human RD cells assessed as RNA copies measured per ml of supernatant at 10 uM treated 1 hr post infection measured after 72 hrs.
Data set [16] relates to Enterovirus A71. Briefly: Antiviral activity against Enterovirus A71 Laos2011 HFMD18T infected in human RD cells assessed as inhibition of viral RNA copies measured per ml of supernatant at 10 uM measured after 72 hrs. The following applies: Enterovirus A.
For data set [17], the system named is Enterovirus A71. Briefly: Antiviral activity against Enterovirus A71 Laos2011 HFMD18T infected in human RD cells assessed as RNA copies measured per ml of supernatant at 10 uM pretreated 1 hr before infection measured after 72 hrs relative to control. Type of data set: functional.

The EC50 is the concentration needed to bring the measured effect to its halfway point. As usually defined, the CC50 is the concentration giving 50% cytotoxicity. The low end stands for harm at low concentration, the high end for better tolerance by the cells. In the case of `OCc1ccc(-c2ccc(SCc3ccc(-n4cncn4)cc3)nc2)cc1`, the selectivity ratio in data set [1] was > 181; in [3], > 1.7. The concentration for a half-maximal effect (EC50) in the data set on Coxsackievirus is 23.2 µM; in the data set on Human echovirus 30, > 40 µM. Moreover, the CC50 in data set [2] is > 40 µM.
`OCc1cccc(-c2ccc(SCc3ccc(-n4cncn4)cc3)nc2)c1`: the selectivity ratio is > 1.8 in [1] and > 14 in [4]. The concentration for a half-maximal effect (EC50) in the data set with Enterovirus A71 [5] stood at 22 µM; with Enterovirus A71 [6], 2.78 µM. Also, the CC50 in data set [7] and in data set [2] was > 40 µM in each case.
With `c1ncn(-c2ccc(CSc3ccc(-c4ccc5cn[nH]c5c4)cc3)cc2)n1`, the EC50 with Enterovirus A71 [6] was > 40 µM.
Turning to `c1ccc2oc(-c3ccc(SCc4ccc(-n5cncn5)cc4)cc3)cc2c1`, in the data set on Enterovirus A71 [6], the EC50 is > 40 µM.
Consider `Cn1cc(-c2ccc(CSc3ccc(-c4ccc5ccccc5c4)cn3)cc2)cn1`, for which the values for the selectivity ratio in [1] and in [4] were > 1.8 and > 3.3, respectively. Also, the EC50 in the data set with Enterovirus A71 [5] was determined as 22.4 µM; in the data set with Enterovirus A71 [6] it was 12 µM. For the same compound, the CC50 in data set [7] and in data set [2] was > 40 µM in each case.
Consider `CN(C)c1ncc(-c2ccc(CSc3ccc(-c4ccc(CO)cc4)cn3)cc2)cn1`, for which the 50% effective concentration (EC50) with Enterovirus A71 [6] is > 40 µM.
For `O=C1NC(SCc2ccc(-n3cncn3)cc2)=N/C1=C\c1c[nH]c2ccccc12`, the selectivity ratio in data set [4] stood at 20.7. For the same compound, the results for the CC50 in data set [8] and in data set [7] were 33.6 µM and 96.3 µM, respectively. Also, the EC50 in the data set with Enterovirus A71 [5] was > 40 µM; in the data set with Enterovirus A71 [6], 4.65 µM.
Broadly, the inhibition is the drop in the measured response relative to a control, in per cent. As to `c1ccc2cc(-c3ccc(SCc4ccc(-n5cncn5)cc4)nc3)ccc2c1`, the selectivity ratio was > 12 in data set [1], 15.4 in data set [4], > 100 in data set [9] and > 40 in data set [3]. The CC50 in data set [8] was 43.2 µM; in [7] it was 23.5 µM; in data set [2], > 40 µM. The inhibition at 10 µM with Enterovirus A71 [10] is > 90%; in the data set with Enterovirus A71 [11], > 90%; in the data set on Enterovirus A71 [12], < 90%; in the data set with Enterovirus A71 [16], > 90%. The EC50 with Coxsackievirus was found to be 0.99 µM; with Enterovirus A71 [5] it was 3.25 µM; with Enterovirus A71 [6], 1.86 µM; in the data set with Human echovirus 30, 0.4 µM. The Activity in the data set with Enterovirus A71 [13] amounted to 0.7 log10/ml; in the data set with Enterovirus A71 [14], 1.25 log10/ml; in the data set with Enterovirus A71 [15], 1.14 log10/ml; in the data set with Enterovirus A71 [17] it was 1.5 log10/ml.
For `c1ccc2cc(-c3ccc(SCc4ccc(-n5cncn5)cc4)cc3)ncc2c1`, the selectivity ratio in data set [1] was > 25; in data set [4], 6.62; in data set [9], > 100; in data set [3] it was > 32. Moreover, the CC50 in data set [8] is 31.3 µM; in data set [7], 30.5 µM; in data set [2], > 40 µM. The EC50 came out at 1.22 µM in the data set on Coxsackievirus, 1.15 µM in the data set on Enterovirus A71 [5], 4.3 µM in the data set on Enterovirus A71 [6] and 0.41 µM in the data set on Human echovirus 30.
For the compound `Cn1cc(-c2ccc(SCc3ccc(-n4cncn4)cc3)nc2)cn1`, the EC50 was 0.57 µM in the data set on Enterovirus A71 [5] and 4.38 µM with Enterovirus A71 [6].
On to `CCNc1ncc(-c2ccc(CSc3ccc(-c4ccc(CO)cc4)cn3)cc2)cn1`, for which the EC50 in the data set with Enterovirus A71 [6] is > 40 µM.
For `OCc1ccc(-c2ccc(SCc3ccc(-c4cnc(N5CCOCC5)nc4)cc3)nc2)cc1`, the EC50 in the data set on Enterovirus A71 [6] is > 40 µM.
On to `Nc1ncc(-c2ccc(CSc3ccc(-c4ccc(CO)cc4)cn3)cc2)cn1`, for which the selectivity ratio in data set [1] was > 54; in [4] it was 1.81. In addition, the CC50 in [8] was 36.9 µM; in data set [7], 44.7 µM; in data set [2] it was > 20 µM. The figures for the EC50 in the data set on Enterovirus A71 [5] and with Enterovirus A71 [6] were < 0.37 µM and 24.7 µM, respectively.
For `c1ccc(Cn2cc(-c3ccc(CSc4ccc(-c5ccc6ccccc6c5)cn4)cc3)cn2)cc1`, the EC50 in the data set on Enterovirus A71 [6] amounted to 22.3 µM.
As to `CN1CCN(c2ncc(-c3ccc(CSc4ccc(-c5ccc(CO)cc5)cn4)cc3)cn2)CC1`, in the data set on Enterovirus A71 [6], the EC50 was > 40 µM.
Still for that read-out and setting: then `c1ccc2cc(-c3ccc(SCc4ccc(-n5cncn5)cc4)cc3)ccc2c1`, with > 40 µM; and `c1ncn(-c2ccc(CSc3ccc(-c4ccc5[nH]ccc5c4)cc3)cc2)n1`, with > 40 µM.
Consider `CN(C)c1ccc(-c2ccc(CSc3ccc(-c4ccc5ccccc5c4)cn3)cc2)cc1`, for which the EC50 in the data set with Enterovirus A71 [6] was > 40 µM.
Turning to `Cc1noc(C)c1-c1ccc(CSc2ccc(-c3ccc4ccccc4c3)cn2)cc1`, the selectivity ratio in data set [4] is > 1.8. Moreover, the EC50 in the data set with Enterovirus A71 [5] was > 40 µM; in the data set on Enterovirus A71 [6], 22.3 µM. In data set [7], the CC50 was > 40 µM.
Consider `CN(C)c1cccc(-c2ccc(CSc3ccc(-c4ccc5ccccc5c4)cn3)cc2)c1`, for which the EC50 in the data set on Enterovirus A71 [6] is > 40 µM.
For the compound `c1ccc2cc(-c3ccc(SCc4ccc(-n5cncn5)cc4)nc3)ncc2c1`, the selectivity ratio in data set [4] is > 1.8. The EC50 with Enterovirus A71 [5] is > 20 µM; in the data set with Enterovirus A71 [6], 22.1 µM. In [7], the CC50 was > 40 µM.
Consider `COc1ncc(-c2ccc(CSc3ccc(-c4ccc(CO)cc4)cn3)cc2)cn1`, for which, in the data set with Enterovirus A71 [6], the 50% effective concentration (EC50) is > 40 µM.
As to `c1ccc2c(-c3ccc(SCc4ccc(-n5cncn5)cc4)nc3)cccc2c1`, in the data set with Enterovirus A71 [6], the EC50 was > 40 µM.
Regarding `CCOc1noc2cc(OCCC3CCN(c4ccc(C)nn4)CC3)ccc12` [VAPENDAVIR], the CC50 in data set [7] was > 63 µM; in data set [2], > 20 µM.
